# From PubChem BioAssay AID504450 (Broad Institute, 2011)
# Inconclusive results are not listed. Active and inactive are the calls of the source.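 The calls were made as follows: active = signal falls, and half-maximal potency stays within ten times the top tested dose in every run; inconclusive = runs disagree, or a flat partial drop, or a poor fit; inactive = inactive every run, flat, wrong way or too weak.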
# Test system: not listed separately
# Test: viability loss of control HMLE line – cell-based, HMLE_sh_eGFP, luminescence, powder samples, set 4, counter-screen for breast cancer stem cell project, dose response (AID 504450)
# Settings: HMLE_sh_eGFP viability, CellTiter-Glo luminescence, 72 h; at 30 µM (top of the series)
# Procedure, shortened: (§1)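 Assay system – HMLE_sh_eGFP cells · Buffer or medium – serum-free CSC medium · Doses – 100 nL compound added by pin transfer per well · Incubation – compound exposure about 70-74 h at 37 °C, 5% CO2 · Detection – CellTiter-Glo ATP luminescence, reagent diluted 1:3 in PBS, 12 min incubation · Control set – DMSO-only neutral wells and puromycin-treated positive wells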
row,Compound,"activity change, negative = viability loss"
1,O=S(=O)(/C=C/c1ccccc1)NC1=NCCS1,19.6% (inactive)
2,O=C(c1ccc(COc2ccccc2)o1)N1CCOCC1,5.39% (inactive)
3,Cc1cccc(C)c1OCC(=O)N/N=C/c1ccc[nH]1,8.5% (inactive)
4,COc1ccccc1OCC(=O)N/N=C/c1ccc[nH]1,14.8% (inactive)
5,O=C(NC1=NCCS1)/C(F)=C/c1ccccc1,13.9% (inactive)
6,O=C(Nc1nccs1)c1ccc(COc2ccccc2)o1,5.29% (inactive)
7,O=C(/C=C/c1ccc(Cl)cc1)NC1=NCCS1,-4.58% (inactive)
8,CC(C)c1ccc(/C=C/C(=O)Nc2ncc[nH]2)cc1,-18.2% (inactive)
9,O=C(N/N=C/c1ccn[nH]1)c1cc2ccccc2o1,16.4% (inactive)
10,Cc1csc(NC(=O)c2ccc(CO)o2)n1,13.5% (inactive)
11,O=C(COc1c(Cl)cc(Cl)cc1Cl)N/N=C/c1ccn[nH]1,0.468% (inactive)
12,O=C(NC1=NCCS1)C1CC1c1ccccc1 (stereo not drawn),7.45% (inactive)
13,Cc1ccc(C)c(OCC(=O)N/N=C/c2ccc[nH]2)c1,-10.1% (inactive)
14,O=C(N/N=C/c1ccc[nH]1)C1CC1c1ccccc1 (stereo not drawn),-2.24% (inactive)
15,O=C(COc1ccc(Cl)cc1Cl)N/N=C/c1ccn[nH]1,6.79% (inactive)
16,C/C(=C\c1ccccc1)C(=O)NC1=NCCS1,12% (inactive)
17,COc1cccc(/C=C/C(=O)NC2=NCCS2)c1,1.9% (inactive)
18,Cn1ccnc1NC(=O)c1ccc(COc2ccccc2)o1,-18.4% (inactive)
19,O=C(/C=C/c1ccc(C(F)(F)F)cc1)NC1=NCCS1,11.7% (inactive)

# Test system: HMLE_sh_eGFP viability, CellTiter-Glo luminescence, 72 h
# Test: as above
# Settings: not given
# Procedure, shortened: as §1
row,Compound,AC50 [µM]
1,Cc1csc(NC(=O)c2ccc(COc3cccc(OC(F)(F)F)c3)o2)n1,4.4
2,Cc1csc(NC(=O)c2ccc(COc3ccccc3C(F)(F)F)o2)n1,0.057
3,O=C(COc1ccc2ccccc2c1Br)N/N=C/c1ccc[nH]1,3.03
4,Cc1csc(NC(=O)c2ccc(COc3cccc(Cl)c3)o2)n1,6.6
5,Cc1csc(NC(=O)c2ccc(COc3cccc(C(F)(F)F)c3)o2)n1,23.5
6,Cc1csc(NC(=O)c2ccc(COc3ccccc3F)o2)n1,0.151
7,Cc1csc(NC(=O)c2ccc(COc3ccccc3OC(F)(F)F)o2)n1,0.38
8,COc1cccc(OCc2ccc(C(=O)Nc3nc(C)cs3)o2)c1,1.59
9,CC(C)c1ccc(/C=C/C(=O)Nc2nccn2C)cc1,5.97
10,Cc1csc(NC(=O)c2ccc(COc3ccc(F)cc3)o2)n1,28.5
11,Cc1csc(NC(=O)c2ccc(COc3ccccc3C#N)o2)n1,3.69
12,Cc1csc(NC(=O)c2ccc(COc3ccc(Cl)cc3)o2)n1,13
13,CC[C@@H](C(=O)O)C1CC[C@H](C)C([C@@H](C)[C@H](O)[C@H](C)C(=O)[C@H](CC)C2O[C@]3(C=C[C@@H](O)[C@]4(CC[C@@](C)(C5CC[C@](O)(CC)[C@H](C)O5)O4)O3)[C@H](C)C[C@@H]2C)O1 (stereo partly drawn),0.007
14,Cc1csc(NC(=O)c2ccc(COc3ccccc3Cl)o2)n1,0.163
15,Cc1csc(NC(=O)c2ccc(COc3ccc(C#N)cc3)o2)n1,12.7
16,CC(C)(C)c1ccc(C2CC2C(=O)N/N=C/c2ccc[nH]2)cc1 (stereo not drawn),2.14
17,O=C(/C=C/c1cccc(Cl)c1)NC1=NCCS1,21.5

row,Compound,AC50 [µM]
1,Cc1csc(NC(=O)c2ccc(COc3ccc(C(F)(F)F)cc3)o2)n1,2.92
2,O=C(Nc1ccccn1)c1ccc(COc2ccccc2)o1,29.7
3,CC(C)c1ccc(/C=C/C(=O)N(C)Cc2ccccc2)cc1,9.01
4,Cc1csc(NC(=O)c2ccc(COc3ccc(OC(F)(F)F)cc3)o2)n1,13.2
5,Cc1csc(NC(=O)c2ccc(COc3cccc(F)c3)o2)n1,21.5
6,Cc1csc(NC(=O)c2ccc(COc3cccc(C#N)c3)o2)n1,15.4
7,CC(C)c1ccc(/C=C/C(=O)NCc2ccccc2)cc1,13.2
8,O=C(COc1ccc(Cl)cc1Br)N/N=C/c1ccc[nH]1,20.9
9,CC(C)c1ccc(/C=C/C(=O)Nc2nccs2)cc1,7.26
10,O=C(COc1ccc2c(c1)OCO2)N/N=C/c1ccc[nH]1,20.9
11,O=C(N/N=C/c1ccc[nH]1)C1COc2cc3ccccc3cc2O1 (stereo not drawn),18.9
12,CC(C)c1ccc(/C=C/C(=O)Nc2ccccn2)cc1,14.8
13,COc1ccccc1OCc1ccc(C(=O)Nc2nc(C)cs2)o1,8.54
14,CC(C)c1ccc(/C=C/C(=O)Nc2nncs2)cc1,9.97
15,O=C(CSc1cc(Cl)ccc1Cl)N/N=C/c1ccc[nH]1,18
16,CC(C)(C)c1ccc(/C=C/C(=O)NC2=NCCS2)cc1,20.6
17,O=C(Nc1nc2cccc(Cl)c2s1)c1ccc(COc2ccccc2)o1,9.36
